Most compounds without a hit are left out; they make up all but 2% or so of the library.
STEP block: STEP (human) phosphatase inhibition. P54829. recombinant STEP, OMFP fluorogenic substrate, fluorescence. inhibition, % at 20 µM. hit rate 0.25% among 360,000. AID 588621;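 active = inhibition at 20 µM, scaled per plate between control wells, above about 37%, limit read from the data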
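Material: STEP (striatal-enriched tyrosine phosphatase) enzyme, cell-free | Medium: 50 mM Bis-Tris pH 6.0 with 2.5 mM DTT and 0.005% Tween 20 | Read-out: Percent inhibition scaled to no-enzyme and uninhibited-enzyme controls, plate-pattern corrected | Signal: Fluorescence read at 480 nm ex / 540 nm em | Times: 20 min reaction, room temperature, in the dark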
Rpn11 block: inhibitors of human proteasome Rpn11; O00487; human 26S proteasome, Ub4-pepOG fluorescence polarization; 20S core pre-blocked with epoxomicin; inhibition, % at 20 µM; hit rate 0.59% among 360,000; AID 588493;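 active = inhibition at 20 µM, scaled to each plate's controls, above about 33%, limit read from the data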
Target sequence (O00487 whole entry, looked up): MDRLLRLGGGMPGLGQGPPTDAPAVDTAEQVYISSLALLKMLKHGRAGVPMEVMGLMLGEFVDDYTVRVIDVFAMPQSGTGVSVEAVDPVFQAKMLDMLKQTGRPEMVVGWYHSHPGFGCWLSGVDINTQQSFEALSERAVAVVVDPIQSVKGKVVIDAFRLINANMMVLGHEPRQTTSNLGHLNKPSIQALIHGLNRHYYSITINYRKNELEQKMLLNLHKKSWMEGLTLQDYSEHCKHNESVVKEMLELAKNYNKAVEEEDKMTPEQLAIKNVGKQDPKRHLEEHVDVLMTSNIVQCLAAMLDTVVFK
Scp-1 inhibitor: inhibitors of human Scp-1 phosphatase | Q9GZU7 | Recombinant Scp1, phosphopeptide, malachite green phosphate absorbance | hit rate 0.88% among 340,000 | inhibition, % at 20 µM;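 active = inhibition above about 50% at 20 µM, limit read from the data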
Target sequence (Q9GZU7 76-261 limits assumed): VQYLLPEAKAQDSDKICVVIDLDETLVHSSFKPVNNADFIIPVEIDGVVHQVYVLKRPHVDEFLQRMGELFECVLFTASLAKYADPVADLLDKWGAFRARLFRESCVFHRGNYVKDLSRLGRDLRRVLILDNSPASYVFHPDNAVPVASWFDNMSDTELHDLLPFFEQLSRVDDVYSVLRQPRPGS
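System: truncated SCP-1 phosphatase (76-261aa); medium: Tris acetate buffer pH 5.5 with MgCl2 and Tween-20; incubation: 45 min room-temperature reaction, 5 min colour, 30 min stabiliser; compound: single 20 µM dose, 1% DMSO; reagent: Phosphorylated 17-residue peptide substrate; read-out: % inhibition at 20 µM; technique: colorimetric free-phosphate detection, absorbance 630 nm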
LMPTP inh: blocks human LMPTP phosphatase; recombinant LMPTP-A, OMFP fluorogenic substrate, fluorescence intensity; inhibition, % at 20 µM; hit rate 0.22% among 360,000;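 active = compounds that cut the enzyme signal by at least half of the control window in the single-dose screen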
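material = LMPTP-A | quantity = 0.625 nM enzyme | reagent = OMFP substrate, 400 µM final | buffer or medium = Bis-Tris pH 6.0, DTT, detergent | detection = endpoint fluorescence intensity from OMFP dephosphorylation | dosing = single 20 µM dose | read-out basis = % inhibition relative to no-enzyme and uninhibited control wells | control set = no-enzyme and uninhibited controls | timing = 50 min at room temperature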
DNMT1 block: blocks human DNA methyltransferase DNMT1. P26358. DNMT1 molecular beacon, Hinp1I cleavage, fluorescence. inhibition (reported as % activation of signal), % at 10 µM. hit rate 0.83% among 360,000. AID 588458; in the data active = inhibition above about 50%
Rpn11 inh conf: Rpn11 inhibition confirmation, single concentration; shares compounds with Rpn11 block; purified human 26S proteasome, Ub4-pepOG fluorescence polarization; proteasome pretreated with epoxomicin; hit rate 29% among 1,900; inhibition, % at 20 µM
MMP-2 counter: MMP-2 (human) inhibition counter-screen. inhibition, % at 20 µM. shares compounds with Rpn11 block. recombinant MMP-2, FRET peptide cleavage fluorescence. hit rate 4% among 1,900. AID 602330;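 also: human MMP-2 activated beforehand with APMA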
Thrombin inh: blocks bovine thrombin, flagging nonselective RPN11 hits; shares compounds with Rpn11 block; bovine thrombin cleavage of Ub4-pepOG, fluorescence polarization; inhibition, % at 20 µM; hit rate 13% among 1,900; AID 602333;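 active = mean inhibition at least 40% at 20 µM, or signal 3 deviations below plate average, so some actives read negative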
Hits are given with their value; . = inactive; / = not tested or not shown; ! = not active in a repeat. Rule as the data show it, unless noted: active = inhibition above about 40%; inactive = the rest.

SMILES	STEP block	Rpn11 block	Scp-1 inhibitor	LMPTP inh	DNMT1 block	Rpn11 inh conf	MMP-2 counter	Thrombin inh
COc1nc(-c2ccccc2)ccc1-c1noc(-c2cccnc2)n1	.	44.2	.	.	.	.	.	.
COC(=O)[C@@]12C[C@@H](CC(=O)N3CCN(C(=O)c4ccco4)CC3)C(=O)N(Cc3ccccc3)C1=CCC(C)(C)C2	/	/	/	.	/	/	/	/
S=c1sc(SCCOc2ccccc2)nn1-c1ccccc1	.	.	.	.	.	/	/	/
C/C(C/C(C)=C1/SC(=S)NC1=O)=C1\SC(=S)NC1=O	.	76	.	.	.	41	.	.
O=C(NCCc1ccccc1)c1ccc(=O)oc1	.	.	.	.	.	/	/	/
C(=N\Nc1nc2ccccc2[nH]1)/C1CCCCC1	.	.	.	.	.	/	/	/
COc1ccc(C2=NN(C(C#N)c3ccc(OC)c(OC)c3)C(c3ccccc3)C2)cc1 (stereo unspecified)	.	66	.	.	.	.	.	.
Cc1ccnc2c1ccc1c(C)ccnc12	.	46	.	.	.	.	.	.
CNC(=O)c1sc(N2N=C3/C(=C/c4ccccc4)CCCC3C2c2ccccc2)nc1C (stereo unspecified)	.	44.1	.	.	.	.	.	.
COc1ccccc1NS(=O)(=O)c1cc(NC(=O)c2sc3cc(Cl)ccc3c2Cl)ccc1C	.	.	.	.	.	/	/	/
CCOC(=O)N1CCN(C(C(=O)NC2CCCC2)c2cccc(OC)c2OC)CC1 (stereo unspecified)	/	/	/	.	/	/	/	/
Cc1ccc[n+](-c2nc3ccccc3nc2C(=C=[N-])C#N)c1	.	49!	.	.	.	.	.	.
CCCCCCSc1ccc(-c2nc3ccc(C)cn3c2NC2CCCCC2)cc1	.	.	.	.	.	/	/	/
Cc1ccc(NC(=O)c2cc(-c3ccc(C)o3)nc3ccccc23)cc1	.	.	.	.	.	/	/	/
CC(C)n1cc(/C=N/NC(=O)COc2cccc3cccnc23)c2ccccc21	.	.	.	.	.	/	/	/
CC(C1SC(=S)NC1=O)C1SC(=S)NC1=O (stereo unspecified)	.	53	/	68	.	42	.	.
COc1ccc(CCNC(=O)CN(C2CCCCC2)S(C)(=O)=O)cc1	.	114	.	.	.	.	.	.
Cc1nc(NC(=O)/C=C/c2ccccc2)sc1C(=O)Nc1ccccc1Cl	.	40	.	.	.	.	.	.
CCOC(=O)C1=C(O)/C(=C\c2cccs2)N=C1C	.	.	.	.	.	/	/	/
CCOC(=O)c1c(C)[nH]c(C(=O)OCC(=O)N(CC(C)C)c2c(N)n(Cc3ccccc3)c(=O)[nH]c2=O)c1C	.	60	.	.	.	104	.	69
CCC1=C(NCc2ccccc2)COC1=O	.	.	/	.	.	/	/	/
O=c1c2ccccc2sn1-c1cccc(Cl)c1	.	.	/	.	.	/	/	/
Cc1cccc(CNc2ccc(C(CC(N)=O)NC(=O)Cc3cccc4ccccc34)cc2[N+](=O)[O-])c1 (stereo unspecified)	.	.	.	.	.	/	/	/
CC(=O)Nc1ccc(S(=O)(=O)NC2CC2)cc1	.	.	.	.	.	/	/	/
COc1ccc(C(O)c2ncc(-c3ccccc3Cl)[nH]2)cc1F (stereo unspecified)	.	.	/	.	.	/	/	/
COc1ccc2cc(C#N)c(SCC(=O)N3CC(=O)Nc4ccccc43)nc2c1	.	48	.	.	.	.	.	.

Bioassay records (PubChem BioAssay)
